In brackets after ≈: the same amount, converted by molar mass. Activity calls are given as the source filed them. The calls are words filed in the database; no cut-off is given here. Bridge positions count the residues as written; N and C are the ends. Square brackets hold non-standard residues; d marks the D form. Peptide text beside a SMILES is read from it. * marks the point of attachment. Tetradecenoyl(2E,13-Me) = CC(C)CCCCCCCCC/C=C/C(=O)*; d(aThr) = C[C@@H](O)[C@@H](N)C(=O)O; dPip = O=C(O)[C@H]1CCCCN1; Dap = NC[C@H](N)C(=O)O
How the values were obtained:
Staphylococcus simulans [1] = experiment: Antibacterial activity against Staphylococcus simulans 22 assessed as inhibition of bacterial growth incubated for 16 hrs in presence of C55-P by broth microdilution assay; assay type: functional, organism-based
Outline: (§1)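 The antibiotic was pre-incubated with the cell wall precursor (e.g. UDP-GlcNAc, C55-PP, C55-P) before being given to the bacteria, with vancomycin as positive control.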

Staphylococcus simulans [2] = experiment: Antibacterial activity against Staphylococcus simulans 22 assessed as inhibition of bacterial growth incubated for 16 hrs in presence of lipid I by broth microdilution assay; assay type: functional, organism-based; outline: as §1
Staphylococcus simulans [3] = experiment: Antibacterial activity against Staphylococcus simulans 22 assessed as inhibition of bacterial growth incubated for 16 hrs in presence of C15-PP by broth microdilution assay; assay type: functional, organism-based; outline: as §1
Staphylococcus simulans [4] = experiment: Antibacterial activity against Staphylococcus simulans 22 assessed as inhibition of bacterial growth incubated for 16 hrs in presence of UDP-MurNAc-pp by broth microdilution assay; assay type: functional, organism-based; outline: as §1
Staphylococcus simulans [5] = experiment: Antibacterial activity against Staphylococcus simulans 22 assessed as inhibition of bacterial growth incubated for 16 hrs in presence of lipid II by broth microdilution assay; assay type: functional, organism-based; outline: as §1
Staphylococcus simulans [6] = experiment: Antibacterial activity against Staphylococcus simulans 22 assessed as inhibition of bacterial growth incubated for 16 hrs in presence of C15-P by broth microdilution assay; assay type: functional, organism-based; outline: as §1
Staphylococcus simulans [7] = experiment: Antibacterial activity against Staphylococcus simulans 22 assessed as inhibition of bacterial growth incubated for 16 hrs in presence of C55-PP by broth microdilution assay; assay type: functional, organism-based; outline: as §1
Staphylococcus simulans [8] = experiment: Antibacterial activity against Staphylococcus simulans 22 assessed as inhibition of bacterial growth incubated for 16 hrs in presence of UDP-GlcNAc by broth microdilution assay; assay type: functional, organism-based; outline: as §1
Staphylococcus simulans [9] = experiment: Antibacterial activity against Staphylococcus simulans 22 assessed as inhibition of bacterial growth incubated for 16 hrs in presence of 10 mM Ca2+ by broth microdilution assay; assay type: functional
Outline: (§2)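 MICs were read in µg/mL against indicator strains S. aureus 29213 and S. simulans 22. The growth medium was supplemented with Ca2+ at 5.0 or 10 mM.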

Staphylococcus simulans [10] = experiment: Antibacterial activity against Staphylococcus simulans 22 assessed as inhibition of bacterial growth incubated for 16 hrs in presence of 5 mM Ca2+ by broth microdilution assay; assay type: functional; outline: as §2
[11] = Binding affinity to undecaprenyl phosphate (C55-P) in large unilamellar vesicles comprising 1,2-dioleoyl-sn-glycero-3-phosphocholine containing 1.5 mol % C55-P by ITC analysis
Outline: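 Isothermal titration calorimetry: DOPC vesicles containing 1.5 mol% C55-P were titrated into the antibiotic solution in HEPES buffer with CaCl2. Heat was plotted against molar ratio.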

Staphylococcus aureus [12] = experiment: Induction of UDP-MurNAc-pentapeptide accumulation in Staphylococcus aureus ATCC 29213 at 10 times MIC incubated for 60 mins by HPLC analysis; assay type: functional
Staphylococcus aureus [13] = experiment: Antibacterial activity against Staphylococcus aureus ATCC 29213 assessed as inhibition of bacterial growth incubated for 16 hrs by broth microdilution assay; assay type: functional; outline: as §2
[14] = Binding affinity to undecaprenyl phosphate (C55-P) assessed as reduction in lipid II synthesis at 0.5 to 2 equiv in presence of UDP-GlcNAc, UDPMurNAc-pentapeptide and Micrococcus flavus membrane vesicles and measured after 2 hrs by TLC analysis; settings: dose 0.5-2 equiv
Outline: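 C55-P was pre-treated with the antibiotic over a range of concentrations. UDP-GlcNAc, UDP-MurNAc-pentapeptide and M. flavus membrane vesicles containing MraY and MurG were then added, and lipid II formation was monitored.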

Staphylococcus aureus [15] = experiment: Antibacterial activity against Staphylococcus aureus ATCC 29213 assessed as inhibition of bacterial growth incubated for 16 hrs in presence of 10 mM Ca2+ by broth microdilution assay; assay type: functional
Outline: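 MIC, read in µg/mL, was determined in growth medium supplemented with Ca2+ at a final 10 mM. The same strain was also tested at 5 mM Ca2+ to check how calcium level affects the MIC.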

[16] = Binding affinity to undecaprenyl phosphate (C55-P) at 0.5 to 2 equiv in Ca2+-containing buffer incubated for 2 hrs by TLC-based binding assay; settings: dose 0.5-2 equiv
[17] = Binding affinity to lipid II at 0.5 to 2 equiv in Ca2+-containing buffer incubated for 2 hrs by TLC-based binding assay; settings: dose 0.5-2 equiv
[18] = Binding affinity to calcium at 60 uM in pH 7.4 buffer by CD spectroscopy

Structure (SMILES) | Activity (Staphylococcus simulans [1]) | Activity (Staphylococcus simulans [2]) | Activity (Staphylococcus simulans [3]) | Activity (Staphylococcus simulans [4]) | Activity (Staphylococcus simulans [5]) | Activity (Staphylococcus simulans [6]) | Activity (Staphylococcus simulans [7]) | Activity (Staphylococcus simulans [8]) | MIC (Staphylococcus simulans [9]) | MIC (Staphylococcus simulans [10]) [µg/mL] | Kd [11] [nM] | Activity (Staphylococcus aureus [12]) | MIC (Staphylococcus aureus [13]) [µg/mL] | Activity [14] | MIC (Staphylococcus aureus [15]) [µg/mL] | Activity [16] | Activity [17] | Activity [18]
CCCCCCCCCC(=O)N[C@@H](Cc1c[nH]c2ccccc12)C(=O)N[C@H](CC(N)=O)C(=O)N[C@@H](CC(=O)O)C(=O)N[C@H]1CNC(=O)[C@@H](Cc2c[nH]c3ccccc23)NC(=O)[C@H](CCC(=O)O)NC(=O)[C@@H](CO)NC(=O)CNC(=O)[C@H](CC(=O)O)NC(=O)[C@@H](C)NC(=O)[C@H](CC(=O)O)NC(=O)[C@H](CCCN)NC(=O)CNC1=O | Active | Active | Active | Active | Active | Active | Active | Active | – | – | – | – | – | – | – | – | – | –
CCCCCCCCCC(=O)N[C@@H](Cc1c[nH]c2ccccc12)C(=O)N[C@H](CC(N)=O)C(=O)N[C@@H](CC(=O)O)C(=O)N[C@H]1CNC(=O)[C@H]2CCCN2C(=O)[C@H]([C@@H](C)CC)NC(=O)[C@@H]([C@@H](C)O)NC(=O)CNC(=O)[C@H](CC(=O)O)NC(=O)[C@@H](C)NC(=O)[C@H](CC(=O)O)NC(=O)CNC(=O)CNC1=O | Active | Active | Active | Active | Active | Active | Active | Active | – | – | – | – | – | – | – | – | – | –
CCCCCCCCCC(=O)N[C@@H](Cc1c[nH]c2ccccc12)C(=O)N[C@H](CC(N)=O)C(=O)N[C@@H](CC(=O)O)C(=O)N[C@H]1CNC(=O)[C@@H](CC(=O)c2ccccc2N)NC(=O)[C@H](CCC(=O)O)NC(=O)[C@@H](CO)NC(=O)CNC(=O)[C@H](CC(=O)O)NC(=O)[C@@H](C)NC(=O)[C@H](CC(=O)O)NC(=O)[C@H](CCCN)NC(=O)CNC1=O | Active | Active | Active | Active | Active | Active | Active | Active | – | – | – | – | – | – | – | – | – | –
CC[C@H](C)[C@@H]1NC(=O)[C@@H]([C@@H](C)O)NC(=O)CNC(=O)[C@H](CC(=O)O)NC(=O)CNC(=O)[C@H](CC(=O)O)NC(=O)CNC(=O)[C@H]2CCCCN2C(=O)[C@@H](NC(=O)[C@H](CC(=O)O)NC(=O)/C=C/CCCCCCCCCC(C)C)CNC(=O)[C@@H]2CCCN2C1=O ({Tetradecenoyl(2E,13-Me)}-D[Dap][dPip]GDGDG[d(aThr)]IP; lactam 2-C) | inactive | – | Active | – | – | inactive | inactive | – | ≤ 1 µg/mL | 4 | 7.3 | Active | 4 (≈ 3.21 µM) | Dose-dependent effect | 2 | Active | inactive | –
CN[C@H](CC(C)C)C(=O)N[C@H]1C(=O)N[C@@H](CC(N)=O)C(=O)N[C@H]2C(=O)N[C@H]3C(=O)N[C@H](C(=O)N[C@H](C(=O)O)c4cc(O)cc(O)c4-c4cc3ccc4O)[C@H](O)c3ccc(c(Cl)c3)Oc3cc2cc(c3O[C@@H]2O[C@H](CO)[C@@H](O)[C@H](O)[C@H]2O[C@H]2C[C@](C)(N)[C@H](O)[C@H](C)O2)Oc2ccc(cc2Cl)[C@H]1O | – | inactive | – | inactive | inactive | – | – | – | – | – | – | – | – | – | – | – | – | –
CCCCCCCCCC(=O)N[C@@H](Cc1c[nH]c2ccccc12)C(=O)N[C@H](CC(N)=O)C(=O)N[C@@H](CC(=O)O)C(=O)N[C@H]1CNC(=O)[C@@H](Cc2c[nH]c3ccccc23)NC(=O)[C@H](CCC(=O)O)NC(=O)[C@@H](CO)NC(=O)CNC(=O)[C@H](CC(=O)O)NC(=O)[C@@H](C)NC(=O)[C@H](CC(=O)O)NC(=O)[C@H](CCCN)NC(=O)[C@H]2CCCCN2C1=O | Active | Active | Active | Active | Active | Active | Active | Active | – | – | – | – | – | – | – | – | – | –
CCCCCCCCCC(=O)N[C@@H](Cc1c[nH]c2ccccc12)C(=O)N[C@H](CC(N)=O)C(=O)N[C@@H](CC(=O)O)C(=O)N[C@H]1CNC(=O)[C@@H](CC(=O)c2ccccc2N)NC(=O)[C@H](CCC(=O)O)NC(=O)[C@@H](CO)NC(=O)CNC(=O)[C@H](CC(=O)O)NC(=O)[C@@H](C)NC(=O)[C@H](CC(=O)O)NC(=O)[C@H](CCCN)NC(=O)[C@H]2CCCCN2C1=O | Active | Active | Active | Active | Active | Active | Active | Active | – | – | – | – | – | – | – | – | – | –
CCCCCCCCCC(=O)N[C@@H](Cc1c[nH]c2ccccc12)C(=O)N[C@H](CC(N)=O)C(=O)N[C@@H](CC(=O)O)C(=O)N[C@H]1CNC(=O)[C@H]2CCCN2C(=O)[C@H]([C@@H](C)CC)NC(=O)[C@@H]([C@@H](C)O)NC(=O)CNC(=O)[C@H](CC(=O)O)NC(=O)[C@@H](C)NC(=O)[C@H](CC(=O)O)NC(=O)CNC(=O)[C@H]2CCCCN2C1=O | Active | Active | Active | Active | Active | Active | Active | Active | inactive | – | – | – | – | – | – | – | – | Active
CCCCCCCCCC(=O)N[C@@H](Cc1c[nH]c2ccccc12)C(=O)N[C@H](CC(N)=O)C(=O)N[C@@H](CC(=O)O)C(=O)N[C@H]1CNC(=O)[C@H]2CCCN2C(=O)[C@H](CCC(=O)O)NC(=O)[C@@H](CO)NC(=O)CNC(=O)[C@H](CC(=O)O)NC(=O)[C@@H](C)NC(=O)[C@H](CC(=O)O)NC(=O)[C@H](CCCN)NC(=O)[C@H]2CCCCN2C1=O | Active | Active | Active | Active | Active | Active | Active | Active | inactive | – | – | – | – | – | – | – | – | Active
CCCCCCCCCC(=O)N[C@@H](Cc1c[nH]c2ccccc12)C(=O)N[C@H](CC(N)=O)C(=O)N[C@@H](CC(=O)O)C(=O)N[C@@H]1C(=O)NCC(=O)N[C@@H](CCCN)C(=O)N[C@@H](CC(=O)O)C(=O)N[C@H](C)C(=O)N[C@@H](CC(=O)O)C(=O)NCC(=O)N[C@H](CO)C(=O)N[C@@H]([C@@H](C)CC(=O)O)C(=O)N[C@@H](CC(=O)c2ccccc2N)C(=O)O[C@@H]1C | – | – | – | – | – | – | – | – | ≤ 0.031 µg/mL | 0.031 | – | – | 0.25 (≈ 0.154 µM) | – | 0.125 | – | – | –
CCCCCCCCCC(=O)N[C@@H](Cc1c[nH]c2ccccc12)C(=O)N[C@@H](CC(N)=O)C(=O)N[C@@H](CC(=O)O)C(=O)N[C@@H]1C(=O)NCC(=O)N[C@@H](CCCN)C(=O)N[C@H](CC(=O)O)C(=O)N[C@H](C)C(=O)N[C@@H](CC(=O)O)C(=O)NCC(=O)N[C@H](CO)C(=O)N[C@@H]([C@@H](C)CC(=O)O)C(=O)N[C@@H](CC(=O)c2ccccc2N)C(=O)O[C@@H]1C | Active | Active | Active | Active | Active | Active | Active | Active | – | – | – | inactive | – | inactive | – | inactive | inactive | –

From ChEMBL document CHEMBL4680073, “Total Synthesis of Laspartomycin C and Characterization of Its Antibacterial Mechanism of Action” (J Med Chem, 2016)
